According to ChEMBL document CHEMBL1212783, “Cellular pharmacology of the anti-hepatitis B virus agent beta-L-2',3'-didehydro-2',3'-dideoxy-N4-hydroxycytidine: relevance for activation in HepG2 cells” (Antimicrob Agents Chemother, 2010):
Values belong to the molecule of their own block, whether it stands above or below them.

How the values were obtained:
[1] = Cytotoxicity against human HepG2 cells; format: cell-based; details: read-out: CD50 (the source's name)
[2] = tested on: Hepatitis B virus; assay: Inhibition of HBV DNA polymerase at 1 uM
[3] = Half life in human HepG2 cells by HPLC analysis; format: ADME, cell-based
In short: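 HepG2 cells (1.5 × 10^6/well) were loaded 24 h with 10 μM [3H]-labelled nucleoside, washed three times and chased in drug-free medium. Cells were harvested at intervals, then counted and methanol-extracted. Mono-, di- and triphosphates were quantified by radio-HPLC. t1/2 was calculated as 0.693/κ, where κ is the terminal slope of a semilog plot of intracellular phosphate level versus time.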

[4] = tested on: HepG2; assay: Drug metabolism in human HepG2 cells assessed as compound monophosphate level per 10^6 cells at 10 uM after 12 hrs by reversed-phase HPLC analysis; format: ADME, cell-based; details: hepg2, 12 h
In short: (§1)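 HepG2 cells were grown in DMEM with 10% FBS and 1 mM pyruvate at 37°C, 5% CO2. They were seeded at 2.5 × 10^6/well and exposed after adherence to 2 or 10 μM [3H]-labelled nucleoside (440 or 1,000 dpm/pmol) for 6–24 h. Cells were washed in ice-cold PBS, trypsinized and counted (viability >95%). Metabolites were extracted twice in 60% methanol at −20°C for 16 h. Extracts were separated by ion-pair reverse-phase C18 HPLC and counted by fraction scintillation. Phosphates were identified by UV spectra, a triphosphate standard and alkaline phosphatase digestion.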

[5] = tested on: HepG2; assay: Drug metabolism in human HepG2 cells assessed as compound monophosphate level per 10^6 cells at 10 uM after 24 hrs by reversed-phase HPLC analysis; format: ADME, cell-based; details: hepg2, 24 h; in short: as §1
[6] = tested on: Hepatitis B virus; assay: Antiviral activity against HBV infected in human HepG2(2.2.15) cells; format: functional; details: read-out: ED50 (the source's name)
[7] = tested on: HepG2; assay: Drug metabolism in human HepG2 cells assessed as compound diphosphate level per 10^6 cells at 10 uM after 24 hrs by reversed-phase HPLC analysis; format: ADME, cell-based; details: hepg2, 24 h; in short: as §1
[8] = tested on: HepG2; assay: Drug metabolism in human HepG2 cells assessed as compound triphosphate level per 10^6 cells at 2 uM after 6 hrs by reversed-phase HPLC analysis; format: ADME, cell-based; details: hepg2, 6 h; in short: as §1
[9] = tested on: HepG2; assay: Drug metabolism in human HepG2 cells assessed as compound diphosphate level per 10^6 cells at 10 uM after 12 hrs by reversed-phase HPLC analysis; format: ADME, cell-based; details: hepg2, 12 h; in short: as §1
[10] = tested on: HepG2; assay: Drug metabolism in human HepG2 cells assessed as compound monophosphate level per 10^6 cells at 10 uM after 18 hrs by reversed-phase HPLC analysis; format: ADME, cell-based; details: hepg2, 18 h; in short: as §1
[11] = tested on: HepG2; assay: Drug metabolism in human HepG2 cells assessed as compound triphosphate level per 10^6 cells at 2 uM after 24 hrs by reversed-phase HPLC analysis; format: ADME, cell-based; details: hepg2, 24 h; in short: as §1
[12] = tested on: HepG2; assay: Drug metabolism in human HepG2 cells assessed as compound monophosphate level per 10^6 cells at 2 uM after 24 hrs by reversed-phase HPLC analysis; format: ADME, cell-based; details: hepg2, 24 h; in short: as §1
[13] = tested on: HepG2; assay: Drug metabolism in human HepG2 cells assessed as compound diphosphate level per 10^6 cells at 10 uM after 6 hrs by reversed-phase HPLC analysis; format: ADME, cell-based; details: hepg2, 6 h; in short: as §1
[14] = tested on: HepG2; assay: Drug metabolism in human HepG2 cells assessed as compound diphosphate level per 10^6 cells at 10 uM after 18 hrs by reversed-phase HPLC analysis; format: ADME, cell-based; details: hepg2, 18 h; in short: as §1
[15] = tested on: HepG2; assay: Drug metabolism in human HepG2 cells assessed as compound monophosphate level per 10^6 cells at 2 uM after 18 hrs by reversed-phase HPLC analysis; format: ADME, cell-based; details: hepg2, 18 h; in short: as §1
[16] = tested on: HepG2; assay: Drug metabolism in human HepG2 cells assessed as compound triphosphate level per 10^6 cells at 2 uM after 12 hrs by reversed-phase HPLC analysis; format: ADME, cell-based; details: hepg2, 12 h; in short: as §1
[17] = tested on: HepG2; assay: Drug metabolism in human HepG2 cells assessed as compound diphosphate level per 10^6 cells at 2 uM after 18 hrs by reversed-phase HPLC analysis; format: ADME, cell-based; details: hepg2, 18 h; in short: as §1
[18] = tested on: HepG2; assay: Drug metabolism in human HepG2 cells assessed as compound triphosphate level per 10^6 cells at 10 uM after 24 hrs by reversed-phase HPLC analysis; format: ADME, cell-based; details: hepg2, 24 h; in short: as §1
[19] = tested on: HepG2; assay: Drug metabolism in human HepG2 cells assessed as compound triphosphate level per 10^6 cells at 2 uM after 18 hrs by reversed-phase HPLC analysis; format: ADME, cell-based; details: hepg2, 18 h; in short: as §1
[20] = tested on: HepG2; assay: Drug metabolism in human HepG2 cells assessed as compound triphosphate level per 10^6 cells at 10 uM after 18 hrs by reversed-phase HPLC analysis; format: ADME, cell-based; details: hepg2, 18 h; in short: as §1
[21] = tested on: HepG2; assay: Drug metabolism in human HepG2 cells assessed as compound triphosphate level per 10^6 cells at 10 uM after 6 hrs by reversed-phase HPLC analysis; format: ADME, cell-based; details: hepg2, 6 h; in short: as §1
[22] = tested on: HepG2; assay: Drug metabolism in human HepG2 cells assessed as compound monophosphate level per 10^6 cells at 10 uM after 6 hrs by reversed-phase HPLC analysis; format: ADME, cell-based; details: hepg2, 6 h; in short: as §1
[23] = tested on: HepG2; assay: Drug metabolism in human HepG2 cells assessed as compound diphosphate level per 10^6 cells at 2 uM after 6 hrs by reversed-phase HPLC analysis; format: ADME, cell-based; details: hepg2, 6 h; in short: as §1
[24] = tested on: HepG2; assay: Drug metabolism in human HepG2 cells assessed as compound triphosphate level per 10^6 cells at 10 uM after 12 hrs by reversed-phase HPLC analysis; format: ADME, cell-based; details: hepg2, 12 h; in short: as §1
[25] = Cytotoxicity against human HepG2 cells at 2 uM after 48 hrs; format: cell-based; details: read-out: INH
In short: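 HepG2 cells were preincubated 24 h with 3 μM 3-deazauridine, then exposed for a second 24 h to 3 μM deazauridine plus 2 μM tritiated test nucleoside. Read-out was inhibition of HepG2 cell growth over the 48 h.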

[26] = tested on: HepG2; assay: Drug metabolism in human HepG2 cells assessed as compound monophosphate level per 10^6 cells at 2 uM after 6 hrs by reversed-phase HPLC analysis; format: ADME, cell-based; details: hepg2, 6 h; in short: as §1
[27] = tested on: HepG2; assay: Drug metabolism in human HepG2 cells assessed as compound monophosphate level per 10^6 cells at 2 uM after 12 hrs by reversed-phase HPLC analysis; format: ADME, cell-based; details: hepg2, 12 h; in short: as §1
[28] = tested on: HepG2; assay: Drug metabolism in human HepG2 cells assessed as compound diphosphate level per 10^6 cells at 2 uM after 12 hrs by reversed-phase HPLC analysis; format: ADME, cell-based; details: hepg2, 12 h; in short: as §1
[29] = tested on: HepG2; assay: Drug metabolism in human HepG2 cells assessed as compound diphosphate level per 10^6 cells at 2 uM after 24 hrs by reversed-phase HPLC analysis; format: ADME, cell-based; details: hepg2, 24 h; in short: as §1

Compound: Nc1ccn([C@@H]2C=C[C@H](CO)O2)c(=O)n1
- CC50 [1]: 20 µM

- inhibition [2]: 90%
- half-life [3]: 29.7 h
Compound: O=c1nc(NO)ccn1[C@@H]1C=C[C@H](COP(=O)(O)OP(=O)(O)OP(=O)(O)O)O1

- Stability [4]: 5.6 pmol
- Stability [5]: 11.5 pmol
- EC50 [6]: 0.03 µM
- Stability [7]: 43.5 pmol
- Stability [8]: 1.1 pmol
- Stability [9]: 22.6 pmol
- Stability [10]: 7.3 pmol
- Stability [11]: 5.3 pmol
- Stability [12]: 4 pmol
- Stability [13]: 11.5 pmol
- Stability [14]: 30.3 pmol
- Stability [15]: 2.3 pmol
- Stability [16]: 3.1 pmol
- Stability [17]: 6.6 pmol
- Stability [18]: 19.4 pmol
- Stability [19]: 3.8 pmol
- Stability [20]: 15.2 pmol
- Stability [21]: 5.3 pmol
- Stability [22]: 4.4 pmol
- Stability [23]: 1.3 pmol
- Stability [24]: 10.4 pmol
- Stability [26]: 0.5 pmol
- Stability [27]: 1.3 pmol
- Stability [28]: 4.5 pmol
- Stability [29]: 9.8 pmol
Compound: O=c1nc(NO)ccn1[C@@H]1C=C[C@H](CO)O1
- cytotoxicity at 48 h, 2 µM [25]: 11%

- half-life [3]: 18.6 h
Compound: O=c1nc(NO)ccn1[C@@H]1C=C[C@H](COP(=O)(O)OP(=O)(O)O)O1
